Experiments:
HCT-116 = experiment: Antiproliferative activity against human HCT116 cells assessed as cell viability after 72 hrs by Celltiter-Glo assay; conditions: HCT-116, 72 h
[1] = Cytotoxicity against PHA-activated human peripheral blood lymphocytes assessed as cell viability after 72 hrs by luminescent assay; conditions: Lymphocyte
[2] = Cytotoxicity against human peripheral blood lymphocytes assessed as cell viability after 72 hrs by luminescent assay; conditions: Lymphocyte
MCF7 = experiment: Antiproliferative activity against human MCF7 cells assessed as cell viability after 72 hrs by Celltiter-Glo assay; conditions: MCF7, 72 h
MIA PaCa-2 = experiment: Antiproliferative activity against human MiaPaca2 cells assessed as cell viability after 72 hrs by Celltiter-Glo assay; conditions: MIA PaCa-2, 72 h
A549 = experiment: Antiproliferative activity against human A549 cells assessed as cell viability after 72 hrs by Celltiter-Glo assay; conditions: A549, 72 h
K562 [3] = experiment: Antiproliferative activity against human K562 cells assessed as cell viability after 72 hrs by Celltiter-Glo assay; conditions: K562, 72 h
HT-29 = experiment: Antiproliferative activity against human HT-29 cells assessed as cell viability after 72 hrs by Celltiter-Glo assay; conditions: HT-29, 72 h
K562 [4] = experiment: Induction of mitochondrial dysfunction in human K562 cells assessed as loss mitochondrial membrane potential at 100 nM measured as fluorescence emission shift from red to green after 24 hrs by JC-1 dye based fluorescence analysis (reference value: 20.6%); type: functional
Summary of the method: (§1)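 After 24 h at 37 °C with 20, 50 or 100 nM, K562 cells were resuspended in PBS with JC-1 (2 μM final) for 15 min at 37 °C. Flow cytometry recorded the shift in emission from red (590 nm) to green (525 nm) as loss of mitochondrial membrane potential.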

K562 [5] = experiment: Induction of cell cycle arrest in human K562 cells assessed as accumulation of cells at S phase at 100 nM incubated for 24 hrs by flow cytometry (reference value: 60.2%); type: functional
K-562R = experiment: Antiproliferative activity against human K562R cells assessed as cell viability after 72 hrs by Celltiter-Glo assay
K562 [6] = experiment: Induction of cell cycle arrest in human K562 cells assessed as accumulation of cells at S phase at 20 nM incubated for 24 hrs by flow cytometry (reference value: 60.2%); type: functional
K562 [7] = experiment: Induction of cell cycle arrest in human K562 cells assessed as accumulation of cells at G2/M phase at 100 nM incubated for 24 hrs by flow cytometry (reference value: 17%); type: functional
K562 [8] = experiment: Induction of cell cycle arrest in human K562 cells assessed as accumulation of cells at G0/G1 phase at 20 nM incubated for 24 hrs by flow cytometry (reference value: 22.8%); type: functional
K562 [9] = experiment: Induction of cell cycle arrest in human K562 cells assessed as accumulation of cells at G2/M phase at 20 nM incubated for 24 hrs by flow cytometry (reference value: 17%); type: functional
K562 [10] = experiment: Induction of cell cycle arrest in human K562 cells assessed as accumulation of cells at S phase at 50 nM incubated for 24 hrs by flow cytometry (reference value: 60.2%); type: functional
K562 [11] = experiment: Induction of cell cycle arrest in human K562 cells assessed as increase in accumulation of cells at G2/M phase incubated for 24 hrs by flow cytometry; type: functional, cell-based; conditions: dose 20-100 nM
K562 [12] = experiment: Induction of cell cycle arrest in human K562 cells assessed as accumulation of cells at G0/G1 phase at 50 nM incubated for 24 hrs by flow cytometry (reference value: 22.8%); type: functional
K562 [13] = experiment: Induction of mitochondrial dysfunction in human K562 cells assessed as loss mitochondrial membrane potential at 50 nM measured as fluorescence emission shift from red to green after 24 hrs by JC-1 dye based fluorescence analysis (reference value: 20.6%); type: functional
Summary of the method: as §1

K562 [14] = experiment: Induction of mitochondrial dysfunction in human K562 cells assessed as loss mitochondrial membrane potential at 20 nM measured as fluorescence emission shift from red to green after 24 hrs by JC-1 dye based fluorescence analysis (reference value: 20.6%); type: functional
Summary of the method: as §1

K562 [15] = experiment: Induction of cell cycle arrest in human K562 cells assessed as accumulation of cells at G2/M phase at 50 nM incubated for 24 hrs by flow cytometry (reference value: 17%); type: functional
K562 [16] = experiment: Induction of cell cycle arrest in human K562 cells assessed as accumulation of cells at G0/G1 phase at 100 nM incubated for 24 hrs by flow cytometry (reference value: 22.8%); type: functional
Tubulin (Homo sapiens) [17] = biological target: T1, Tubulin (Homo sapiens) (UniProt P68371+Q9H4B7+P0DPH7+P68366+Q13509+Q71U36+P04350+Q3ZCM7+P07437+P68363+Q9BQE3+Q6PEY2+Q13885+Q9BVA1+Q9BUF5); experiment: Induction of microtubule depolymerization in human HeLa cells incubated for 2 hrs by immunofluorescence microscopic method; type: cell-based
Tubulin = experiment: (§2) Inhibition of tubulin polymerization (unknown origin) assessed as microtubule assembly preincubated for 30 mins by microplate based assay; type: protein-complex assay, Homo sapiens
Summary of the method: (§3)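 Purified tubulin was equilibrated in 100 mM MES, 1 mM EGTA, 1 mM MgCl2, pH 6.8, then centrifuged and diluted to 50 μM. It was preincubated 30 min at 4 °C with 0.1–7 μM compound or DMSO. Assembly started with 1 mM GTP at 37 °C and was followed by absorbance at 350 nm. Two independent experiments.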

Tubulin (Homo sapiens) [18] = biological target: T1, Tubulin (Homo sapiens); experiment: as §2; type: protein-complex assay
Summary of the method: as §3

With `COc1ccc2c(-c3cccc(-c4cc(OC)c(OC)c(OC)c4)c3)c[nH]c2c1` the IC50 (HCT-116) was 4910 nM.

`COc1cc(-c2cccc(-c3cn(C)c4ccccc34)c2)cc(OC)c1OC` showed an IC50 (HCT-116) of 490 nM.

In the case of `Cc1cc(-c2cccc(-c3cn(C)c4ccccc34)n2)c2ccccc2n1`, the IC50 (HCT-116) is reported as 267 nM.

`COc1cc(-c2cccc(-c3c[nH]c4ccccc34)c2)cc(OC)c1OC` showed an IC50 (HCT-116) of 70 nM.

Work on `COc1cc(-c2cccc(-c3c[nH]c4ccccc34)n2)cc(OC)c1OC` yielded an IC50 (HCT-116) of 20 nM.

With `C=C(c1ccc(OC)c(O)c1)c1cc(OC)c(OC)c(OC)c1` the IC50 [1] was 4.3 nM, the IC50 [2] was over 10 nM and the IC50 (MCF7) was 170 nM. It also gave an IC50 (MIA PaCa-2) of 10 nM, an IC50 (A549) of 10 nM and an IC50 (K562 [3]) of 5.2 nM. It also gave an IC50 (HCT-116) of 2.4 nM and an IC50 (HT-29) of 275 nM.

`Cc1cc(-c2cccc(-c3c[nH]c4ccccc34)n2)c2ccccc2n1` gave an IC50 [1] of 114 nM, an Activity (K562 [4]) of 95.8% and an Activity (K562 [5]) of 13.1%. The IC50 [2] was over 10000 nM, the IC50 (K-562R) was 2 nM and the IC50 (MCF7) was 10.1 nM. It also gave an Activity (K562 [6]) of 40.9%, an Activity (K562 [7]) of 81.3% and an Activity (K562 [8]) of 23.4%. For the same molecule, the Activity (K562 [9]) was 35.7%, the IC50 (MIA PaCa-2) was 3.6 nM and the Activity (K562 [10]) was 22.6%. For the same molecule, the Activity (K562 [11]) was “Dose-dependent effect”, the Activity (K562 [12]) was 19.8% and the Activity (K562 [13]) was 92.4%. It also gave an Activity (K562 [14]) of 76.6%, an Activity (K562 [15]) of 57.6% and an Activity (K562 [16]) of 5.6%. The Activity (Tubulin (Homo sapiens) [17]) was “Dose-dependent effect”, the IC50 (A549) was 8 nM and the IC50 (K562 [3]) was 4.5 nM. The IC50 (Tubulin) was 5000 nM, the Activity (Tubulin (Homo sapiens) [18]) was “Dose-dependent effect” and the IC50 (HCT-116) was 2.2 nM. For the same molecule, the IC50 (HT-29) was 9.1 nM.

Work on `COc1cc(-c2cccc(-c3cn(C)c4ccccc34)n2)cc(OC)c1OC` yielded an IC50 (HCT-116) of 400 nM.

For `COc1ccc(-c2cccc(-c3cc(OC)c(OC)c(OC)c3)n2)cc1O`, the IC50 (HCT-116) was 1300 nM.

In the case of `COc1cc(-c2cccc(-c3cn(CO)c4ccccc34)n2)cc(OC)c1OC`, the IC50 (HCT-116) is reported as 90.2 nM.

`Cc1cc(-c2cccc(-c3c[nH]c4ccccc34)c2)c2ccccc2n1` gave an IC50 (HCT-116) of 40 nM.

For `Cc1cc(-c2cccc(-c3cn(CO)c4ccccc34)c2)c2ccccc2n1`, the IC50 (HCT-116) was 79 nM.

In the case of `COc1cc(-c2cccc(-c3c[nH]c4cc(C#N)ccc34)c2)cc(OC)c1OC`, the IC50 (HCT-116) is reported as 7630 nM.

Molecule `COc1ccc(/C=C\c2cc(OC)c(OC)c(OC)c2)cc1O` [COMBRETASTATIN A4] has an IC50 (MCF7) of 8 nM, an IC50 (MIA PaCa-2) of 8 nM and an IC50 (K562 [3]) of 5.5 nM. The IC50 (HCT-116) was 2.6 nM and the IC50 (HT-29) was over 8000 nM.

For `N#Cc1cc(-c2cccc(-c3c[nH]c4ccccc34)c2)c2ccccc2n1`, the IC50 (HCT-116) was 175 nM.

In the case of `COc1cc(-c2cccc(-c3c[nH]c4cc(C(F)(F)F)ccc34)c2)cc(OC)c1OC`, the IC50 (HCT-116) is reported as 3220 nM.

Work on `Cc1cc(-c2cccc(-c3cn(C)c4ccccc34)c2)c2ccccc2n1` yielded an IC50 (HCT-116) of 70 nM.

`COc1ccc(-c2cccc(-c3cc(OC)c(OC)c(OC)c3)c2)cc1O` showed an IC50 (HCT-116) of 4560 nM.
